Assay results from different studies.
Compare with care: the assays were run in different laboratories.

COc1ccc2nccc(N3CCc4c(cc(Cn5ccnc5)cc4-c4cn(C)nc4C(F)(F)F)C3=O)c2c1  C0 (male CD-1 mouse, plasma; intravenous, 3 mg/kg): 3430 ng/mL
Oc1c(-n2ccnn2)cnn1-c1cc(N2CCOCC2)ncn1  clearance (female dog, blood; intravenous, 3 mg/kg): 18.3 mL/min/kg
CC(C)(C)c1ccc(O)c(CN(Cc2cc(C(C)(C)C)ccc2O)C2CCC(NC(N)=O)CC2)c1 (stereo not shown)  clearance (male C57BL/6 mouse, plasma; intraperitoneal, 25 mg/kg, single dose): 26.7 mL/min/kg
CC(C)(Nc1nc(-c2ccccn2)nc2ccccc12)c1ccccn1  C0 (female BALB/c mouse, plasma; intravenous, 1 mg/kg): 1800 ng/mL
Cc1ccc2cncc(N3CCc4c(cc(Cn5ccnc5)cc4-c4cn(C)nc4C(F)(F)F)C3=O)c2c1  C0 (male CD-1 mouse, plasma; intravenous, 3 mg/kg): 5480 ng/mL
C=CC(=O)Nc1cc(Nc2nccc(Nc3cc(Cl)c(F)cc3C(C)(C)O)n2)c(OC)cc1N1CC[C@@H](N(C)C)C1  clearance (beagle dog, plasma; intravenous, 1 mg/kg): 30.9 mL/min/kg
CC(C)Oc1c(NC(=O)c2ccc(NC(=O)[C@H](CC(N)=O)NC(=O)c3ccc(NC(=O)c4ccc(C#N)cc4)cc3)cc2)ccc(C(=O)Nc2ccc(C(=O)O)cc2)c1O  CL/F (male CD-1 mouse, plasma; subcutaneous, 5 mg/kg, single dose): 163 mL/min/kg
C[C@@H]1[C@H](O)[C@@H](C)/C=C/C=C/C=C/C=C/C=C/C=C/C=C/[C@H](O[C@@H]2O[C@H](C)[C@@H](O)[C@H](N)[C@@H]2O)C[C@@H]2O[C@](O)(C[C@@H](O)C[C@@H](O)[C@H](O)CC[C@@H](O)C[C@@H](O)CC(=O)O[C@H]1C)C[C@H](O)[C@H]2C(=O)O  haemolysis (haemolysis; rabbit; 64 µg/mL, 1 h): 100%
COc1ccc(C(O)COc2ccc(-c3csc(-c4ccc(OCC(O)c5ccc(OC)c(OC)c5)cc4)n3)cc2)cc1OC (stereo not shown)  C0 (C57BL/6 mouse, plasma; intravenous, 3 mg/kg): 5280 ng/mL
COc1ccnc(CNC(=O)c2cn(Cc3ccc(Cn4ccccc4=O)cc3)nc2C(F)(F)F)c1F  Cmax (male beagle dog, plasma; oral, 1 mg/kg): 200 ng/mL
CC[C@@H]1CN(C(=O)NCC(F)(F)F)C[C@@H]1c1cnc2cnc3[nH]ccc3n12  CL/F (beagle dog, plasma; oral, 1 mg/kg, single dose): 29.3 mL/min/kg
C=CC(=O)N1CC2CC(n3nc(-c4ccc(C(=O)Nc5ccccn5)cc4)c4c(N)ncnc43)CC2C1 (stereo not shown)  Tmax (male Wistar rat, plasma; oral, 30 mg/kg): 2 h
CCc1cc(C(=O)NC)c2nccc(N3CCc4c(cc(Cn5ccnc5)cc4-c4cn(C)nc4C(F)(F)F)C3=O)c2c1  Tmax (male Sprague-Dawley rat, plasma; oral, 100 mg/kg, single dose): 1.3 h
COc1cc2c3c(n(CCCN4CCOCC4)c(=O)c2cc1OC)-c1cc2c(cc1C3=O)OCO2  Cmax (female beagle dog, plasma; intravenous, 100 mg/m², infusion): 547 ng/mL
CCc1cc(OC)c2nccc(N3CCc4c(cc(Cn5ccnc5)cc4-c4cn(C)nc4C(F)(F)F)C3=O)c2c1  C0 (male CD-1 mouse, plasma; intravenous, 3 mg/kg): 4310 ng/mL
CCn1c(=O)c(-c2cc(NC(=O)Nc3ccccc3)c(F)cc2Br)cc2cnc(NC)cc21  Cmax (beagle dog, plasma; oral, 5 mg/kg, single dose): 544 ng/mL
